Results reported in paper PMC6860364 (British journal of haematology, 2017).

Assays:
[1] = historical studies; ref Harrison et al, 2016; cited from earlier work
[2] = preclinical studies; ref Di et al, 2016; cited from earlier work
[3] = tested on: CT-L, T-L and C-L catalytic activities of the proteasome; experiment: Pharmacodynamics: proteasome activity in packed whole blood; format: in vivo, human; settings: 0·4 and 0·5 mg/m^2 MRZ, study dosing schedule
[4] = Blood pharmacokinetics of MRZ in RRMM patients, Cycle 1 Day 8, non-compartmental; format: in vivo; settings: human, iv
How it was run: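 Relapsed/refractory myeloma patients got the test compound at 0·3–0·5 mg/m² as a 2-h IV infusion on days 1, 4, 8 and 11 of 28-day cycles, with pomalidomide and oral dexamethasone. Saline hydration ran 1 h before and 2 h after infusion. Blood was sampled on Cycle 1 Day 8 pre-dose, at 40, 80 and 120 min into infusion, and 2–90 min after its end.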

For `C[C@@]12OC(=O)[C@]1([C@@H](O)[C@@H]1C=CCCC1)NC(=O)[C@@H]2CCCl` [MRZ, Marizomib], the half-life [1] is given as 6 to 10 min, the “ability to cross the blood brain barrier (BBB)” value [2] is given as “crosses the BBB” and the “proteasome subunit inhibition in PWB” value [3] is given as “Partial or complete proteasome subunit inhibition in PWB was achieved”. The Vd [4] was 41 to 86 L and the clearance [4] was 4200 to 9400 mL/min.
